Measured values reported in ChEMBL document CHEMBL3407339, “A novel series of thiazolyl-pyrazoline derivatives: synthesis and evaluation of antifungal activity, cytotoxicity and genotoxicity” (Eur J Med Chem, 2015).
≈ marks a conversion by molar mass, not a printed value.

Each compound was assayed on Salmonella typhimurium (assay: Mutagenicity in Salmonella typhimurium TA98 at 5 mg/ml after 48 hrs by AMES MPF assay in presence of Sprague-Dawley rat liver microsomal S9 fraction relative to baseline). Details: salmonella enterica subsp. enterica serovar typhimurium.
Assay type: toxicity, organism-based
In short: (§1)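 Ames MPF fluctuation test with TA98/TA100. Overnight cultures (37 °C, 14–16 h) mixed with exposure medium; ±Aroclor-1254-induced rat liver S9 (final 4.5% v/v). Compounds in DMSO, 0.156–5 mg/mL. 90 min exposure at 37 °C, then indicator medium; 48 wells per concentration, 48 h at 37 °C, in triplicate. Yellow wells counted; fold induction over baseline (mean + 1 SD of zero-dose control).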

| SMILES | fold change (FC) |
| --- | --- |
| Cc1ccc(C2=NN(c3nc(-c4ccc(C#N)cc4)cs3)C(c3ccc(F)cc3)C2)s1 (stereo not drawn) | 1.16 |

What follows are compounds tested on Salmonella typhimurium (assay: Mutagenicity in Salmonella typhimurium TA100 at 2.5 mg/ml after 48 hrs by AMES MPF assay in presence of Sprague-Dawley rat liver microsomal S9 fraction relative to baseline). Details: salmonella enterica subsp. enterica serovar typhimurium.
Assay type: toxicity, organism-based
In short: as §1

| SMILES | fold change (FC) |
| --- | --- |
| Cc1ccc(C2=NN(c3nc(-c4ccc(C#N)cc4)cs3)C(c3ccc(F)cc3)C2)s1 (stereo not drawn) | 0.55 |

The compounds below were run on Salmonella typhimurium (assay: Mutagenicity in Salmonella typhimurium TA98 at 0.625 mg/ml after 48 hrs by AMES MPF assay in presence of Sprague-Dawley rat liver microsomal S9 fraction relative to baseline). Details: salmonella enterica subsp. enterica serovar typhimurium.
Assay type: toxicity, organism-based
In short: as §1

| SMILES | fold change (FC) |
| --- | --- |
| Cc1ccc(C2=NN(c3nc(-c4ccc(C#N)cc4)cs3)C(c3ccc(F)cc3)C2)s1 (stereo not drawn) | 1.07 |

What follows are compounds tested on Salmonella typhimurium (assay: Mutagenicity in Salmonella typhimurium TA100 at 0.625 mg/ml after 48 hrs by AMES MPF assay in presence of Sprague-Dawley rat liver microsomal S9 fraction relative to baseline). Details: salmonella enterica subsp. enterica serovar typhimurium.
Assay type: toxicity, organism-based
In short: as §1

| SMILES | fold change (FC) |
| --- | --- |
| Cc1ccc(C2=NN(c3nc(-c4ccc(C#N)cc4)cs3)C(c3ccc(F)cc3)C2)s1 (stereo not drawn) | 0.86 |

The compounds below were run on Candida parapsilosis (assay: Antifungal activity against Candida parapsilosis NRLL Y 12696 after 48 hrs by broth microdilution assay). Details: Lodderomyces parapsilosis, NRLL Y 12696, 48 h.
Assay type: functional
In short: (§2)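 Broth microdilution of DMSO stocks serially diluted in sterile water (4 to 0.0039 mg/mL). Yeasts grown on SDA at 37 °C for 24 h, suspended in double-strength PDB at 10⁵ spores/mL. Incubated at 37 °C for 48 h, then sprayed with 0.5% aqueous TTC. MIC = lowest concentration inhibiting visible growth. Ketoconazole reference.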

| SMILES | MIC |
| --- | --- |
| Cc1ccc(C2=NN(c3nc(-c4ccc(C#N)cc4)cs3)C(c3ccc(F)cc3)C2)s1 (stereo not drawn) | 250 µg/mL (≈ 562 µM) |

The compounds below were run on Salmonella typhimurium (assay: Mutagenicity in Salmonella typhimurium TA98 at 0.625 mg/ml after 48 hrs by AMES MPF assay in absence of Sprague-Dawley rat liver microsomal S9 fraction relative to baseline). Details: salmonella enterica subsp. enterica serovar typhimurium.
Assay type: toxicity, organism-based
In short: as §1

| SMILES | fold change (FC) |
| --- | --- |
| Cc1ccc(C2=NN(c3nc(-c4ccc(C#N)cc4)cs3)C(c3ccc(F)cc3)C2)s1 (stereo not drawn) | 1.11 |

What follows are compounds tested on Salmonella typhimurium (assay: Mutagenicity in Salmonella typhimurium TA100 at 5 mg/ml after 48 hrs by AMES MPF assay in presence of Sprague-Dawley rat liver microsomal S9 fraction relative to baseline). Details: salmonella enterica subsp. enterica serovar typhimurium.
Assay type: toxicity, organism-based
In short: as §1

| SMILES | fold change (FC) |
| --- | --- |
| Cc1ccc(C2=NN(c3nc(-c4ccc(C#N)cc4)cs3)C(c3ccc(F)cc3)C2)s1 (stereo not drawn) | 1.01 |

These compounds were tested on Salmonella typhimurium (assay: Mutagenicity in Salmonella typhimurium TA98 at 0.3125 mg/ml after 48 hrs by AMES MPF assay in absence of Sprague-Dawley rat liver microsomal S9 fraction relative to baseline). Details: salmonella enterica subsp. enterica serovar typhimurium.
Assay type: toxicity, organism-based
In short: as §1

| SMILES | fold change (FC) |
| --- | --- |
| Cc1ccc(C2=NN(c3nc(-c4ccc(C#N)cc4)cs3)C(c3ccc(F)cc3)C2)s1 (stereo not drawn) | 1.56 |

Each compound was assayed on Salmonella typhimurium (assay: Mutagenicity in Salmonella typhimurium TA100 at 5 mg/ml after 48 hrs by AMES MPF assay in absence of Sprague-Dawley rat liver microsomal S9 fraction relative to baseline). Details: salmonella enterica subsp. enterica serovar typhimurium.
Assay type: toxicity, organism-based
In short: as §1

| SMILES | fold change (FC) |
| --- | --- |
| Cc1ccc(C2=NN(c3nc(-c4ccc(C#N)cc4)cs3)C(c3ccc(F)cc3)C2)s1 (stereo not drawn) | 0.8 |

Each compound was assayed on Salmonella typhimurium (assay: Mutagenicity in Salmonella typhimurium TA100 at 2.5 mg/ml after 48 hrs by AMES MPF assay in absence of Sprague-Dawley rat liver microsomal S9 fraction relative to baseline). Details: salmonella enterica subsp. enterica serovar typhimurium.
Assay type: toxicity, organism-based
In short: as §1

| SMILES | fold change (FC) |
| --- | --- |
| Cc1ccc(C2=NN(c3nc(-c4ccc(C#N)cc4)cs3)C(c3ccc(F)cc3)C2)s1 (stereo not drawn) | 0.31 |

These compounds were tested on Salmonella typhimurium (assay: Mutagenicity in Salmonella typhimurium TA98 at 0.3125 mg/ml after 48 hrs by AMES MPF assay in presence of Sprague-Dawley rat liver microsomal S9 fraction relative to baseline). Details: salmonella enterica subsp. enterica serovar typhimurium.
Assay type: toxicity, organism-based
In short: as §1

| SMILES | fold change (FC) |
| --- | --- |
| Cc1ccc(C2=NN(c3nc(-c4ccc(C#N)cc4)cs3)C(c3ccc(F)cc3)C2)s1 (stereo not drawn) | 0.18 |

The compounds below were run on Aspergillus parasiticus (assay: Antifungal activity against Aspergillus parasiticus NRRL 465 after 72 hrs by broth microdilution assay). Details: NRRL 465, 72 h.
Assay type: functional
In short: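 Compounds dissolved in DMSO, diluted in sterile distilled water from 4 to 0.0039 mg/mL. Molds grown on PDA at 25 °C for 5 days, suspended in double-strength PDB at 10⁵ spores/mL. Incubated at 25 °C for 72 h; mycelial growth read under stereo microscope. MIC = lowest concentration inhibiting visible growth. Ketoconazole reference.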

| SMILES | MIC |
| --- | --- |
| Cc1ccc(C2=NN(c3nc(-c4ccc(C#N)cc4)cs3)C(c3ccc(F)cc3)C2)s1 (stereo not drawn) | 250 µg/mL (≈ 562 µM) |

Each compound was assayed on Salmonella typhimurium (assay: Mutagenicity in Salmonella typhimurium TA100 at 0.3125 mg/ml after 48 hrs by AMES MPF assay in absence of Sprague-Dawley rat liver microsomal S9 fraction relative to baseline). Details: salmonella enterica subsp. enterica serovar typhimurium.
Assay type: toxicity, organism-based
In short: as §1

| SMILES | fold change (FC) |
| --- | --- |
| Cc1ccc(C2=NN(c3nc(-c4ccc(C#N)cc4)cs3)C(c3ccc(F)cc3)C2)s1 (stereo not drawn) | 0.74 |

Each compound was assayed on Salmonella typhimurium (assay: Mutagenicity in Salmonella typhimurium TA100 at 1.25 mg/ml after 48 hrs by AMES MPF assay in absence of Sprague-Dawley rat liver microsomal S9 fraction relative to baseline). Details: salmonella enterica subsp. enterica serovar typhimurium.
Assay type: toxicity, organism-based
In short: as §1

| SMILES | fold change (FC) |
| --- | --- |
| Cc1ccc(C2=NN(c3nc(-c4ccc(C#N)cc4)cs3)C(c3ccc(F)cc3)C2)s1 (stereo not drawn) | 0.31 |

Each compound was assayed on [Candida] zeylanoides (assay: Antifungal activity against Candida zeylanoides NRLL Y 1774 after 48 hrs by broth microdilution assay). Details: Dujonia zeylanoides, NRLL Y 1774, 48 h.
Assay type: functional
In short: as §2

| SMILES | MIC |
| --- | --- |
| Cc1ccc(C2=NN(c3nc(-c4ccc(C#N)cc4)cs3)C(c3ccc(F)cc3)C2)s1 (stereo not drawn) | 250 µg/mL (≈ 562 µM) |

What follows are compounds tested on A549 (assay: Antiproliferative activity against human A549 cells after 24 hrs by XTT assay). Details: A549, 24 h.
Assay type: functional, cell-based
In short: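 A549 cells in RPMI and NIH/3T3 cells in DMEM, each with fetal calf serum, antibiotics and 7.5% NaHCO₃, at 37 °C, 5% CO₂. Seeded at 20,000 cells/well, 24 h, then compounds added in medium at 500–3.9 doses (final DMSO <0.1%) for 24 h. XTT read after 3 h at 480 nm (ref 680 nm). IC₅₀ by non-linear regression; triplicates; cisplatin control.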

| SMILES | IC50 |
| --- | --- |
| Cc1ccc(C2=NN(c3nc(-c4ccc(C#N)cc4)cs3)C(c3ccc(F)cc3)C2)s1 (stereo not drawn) | 322 µg/mL (≈ 724 µM) |

Each compound was assayed on Salmonella typhimurium (assay: Mutagenicity in Salmonella typhimurium TA100 at 1.25 mg/ml after 48 hrs by AMES MPF assay in presence of Sprague-Dawley rat liver microsomal S9 fraction relative to baseline). Details: salmonella enterica subsp. enterica serovar typhimurium.
Assay type: toxicity, organism-based
In short: as §1

| SMILES | fold change (FC) |
| --- | --- |
| Cc1ccc(C2=NN(c3nc(-c4ccc(C#N)cc4)cs3)C(c3ccc(F)cc3)C2)s1 (stereo not drawn) | 0.7 |

Each compound was assayed on Salmonella typhimurium (assay: Mutagenicity in Salmonella typhimurium TA98 at 0.156 mg/ml after 48 hrs by AMES MPF assay in absence of Sprague-Dawley rat liver microsomal S9 fraction relative to baseline). Details: salmonella enterica subsp. enterica serovar typhimurium.
Assay type: toxicity, organism-based
In short: as §1

| SMILES | fold change (FC) |
| --- | --- |
| Cc1ccc(C2=NN(c3nc(-c4ccc(C#N)cc4)cs3)C(c3ccc(F)cc3)C2)s1 (stereo not drawn) | 1.78 |
